Assay results pooled from the literature.
Each line is one published result; the experiments were not run side by side.
Target: Calcium/calmodulin-dependent protein kinase kinase 2 (CAMKK2, Homo sapiens, UniProt Q96RR4)

SMILES | assay | conditions | measurement | result
CC(C)(C)c1nc(-c2cccc(NS(=O)(=O)c3c(F)cccc3F)c2F)c(-c2ccnc(N)n2)s1 | enzyme activity, inhibitor, radiometric | 1 µM | remaining activity | 113%
CS(=O)(=O)Nc1cccc(-c2csc(NC(=O)CSc3nc4nccnc4c(=O)n3CCc3ccccc3)n2)c1 | enzyme activity, inhibitor | 10 µM | inhibition | 4%
O=C(NCc1ncc(C(F)(F)F)cc1Cl)c1ccc2c(c1)C1(CCS(=O)(=O)CC1)[C@H](C1CC1)N2S(=O)(=O)c1ccc(F)cc1 | cell-free assay, competition with immobilised ligand | 1 µM | remaining binding | 100%
Cn1c2c(Cl)c(Cl)ccc2c2cn[nH]c(=O)c21 | thermal stability, DSF | 10 µM | ΔTm | 0.4 °C
COc1cc2nccc(Oc3ccc(NC(=O)Nc4ccc(F)cc4F)c(F)c3)c2cc1OC | thermal stability, DSF | 10 µM | ΔTm | 5 to 10 °C
CN1CCN(c2cnc3c(C4CCN(C(=O)c5ccc(OC(F)(F)F)cc5N)CC4)ncnc3c2)CC1 | cell-free assay, competition with immobilised ligand | 1 µM | remaining binding | 100%
CCC1(CC)NC(=O)c2c(c3ccc(Cl)c(Cl)c3n2C)C1C#N (centres unmarked) | thermal stability, DSF | 10 µM | ΔTm | 0.3 °C
O=C1NC(=O)c2cc(Nc3ccc(F)cc3)c(Nc3ccc(F)cc3)cc21 | cell-free assay | 0.5 µM | remaining signal | 88.3%
CC(C)(O)[C@H]1CC[C@H](Nc2ccc3ncc(-c4cccc(C(F)(F)F)c4)n3n2)CC1 | enzyme activity, inhibitor | 1 µM | remaining activity | 96.9%
Cc1ccc(C(=O)Nc2ccc(CN3CCN(C)CC3)c(C(F)(F)F)c2)cc1C#Cc1cnc2cccnn12 | enzyme activity, inhibitor | 23.5 nM | remaining activity | 83%
COc1ccc2c(c1)O[C@H](c1ccc(OC)c(OC)c1)C[C@@H]2NC(=O)C1(c2ccc3c(c2)OC(F)(F)O3)CC1 | cell-free assay, competition with immobilised ligand | 1 µM | remaining binding | 100%
c1ccc(CNc2nc(N3CCOc4ccccc43)nc3c2CCCC3)cc1 | target engagement in cells, inhibitor, chemoproteomics | 20 mM | inhibition | 0.1%
Cc1noc([C@H]2C[C@@H](c3ccc(C(F)(F)F)cc3)CN(C(=O)N3CCS(=O)(=O)C3)C2)n1 | cell-free assay, competition with immobilised ligand | 1 µM | remaining binding | 100%
Cc1ccc(NC(=O)c2ccc(C)c(C(F)(F)F)c2)cc1C#Cc1nn(C2CCC(O)CC2)c2ncnc(N)c12 (centres unmarked) | cell-free assay | 10 µM | remaining signal | 55%
CCN1CCC2(CC1)NC(=O)c1c(c3ccc(Cl)c(Cl)c3n1C)C2C#N (racemic) | thermal stability, DSF | 10 µM | ΔTm | 0.5 °C
FC(F)c1nc2ccccc2n1-c1nc(N2CCOCC2)nc(N2CCOCC2)n1 | enzyme activity, inhibitor | 10 µM | remaining activity | 87%
N#CCCc1ccc2c(c1)-c1[nH]c3ccc([N+](=O)[O-])cc3c1CC(=O)N2 | cell-free assay | 0.5 µM | remaining signal | 86.8%
Cn1c(=O)n(-c2ccc(C(C)(C)C#N)cc2)c2c3cc(-c4cnc5ccccc5c4)ccc3ncc21 | enzyme activity, inhibitor | 10 µM | remaining activity | 61%
Nc1nc(Nc2ccccc2)sc1C(=O)c1c(F)cccc1F | enzyme activity, inhibitor | 10 µM | remaining activity | 12%
Cc1cc(NC(=O)c2cccc3cc(-c4cccc5[nH]nc(N)c45)ccc23)ccc1F | enzyme activity, inhibitor | 0.1 µM | activity vs control | 90%
FC(F)(F)Oc1cccc(-c2cnc3ccc(-c4ccncc4)nn23)c1 | enzyme activity, inhibitor, radiometric | 5 µM | activity vs control | 60%
O=C(O)c1cc(-c2ccc(C3CCNCC3)cc2)c2ccc(-c3ccc(C(F)(F)F)cc3)cc2c1 | cell-free assay, competition with immobilised ligand | 1 µM | remaining binding | 100%
Nc1ncnc2occ(-c3ccc(NC(=O)Nc4cc(C(F)(F)F)ccc4F)cc3)c12 | cell-free assay, inhibitor | 20 µM | remaining signal | 24%
O=C(O)[C@H]1[C@H](Cn2nnc3ccccc3c2=O)CC[C@@H]1C(=O)c1ccc(OCCC2CCOCC2)cc1 | cell-free assay, competition with immobilised ligand | 1 µM | remaining binding | 90%
CNC(=O)c1cc(Oc2ccc(NC(=O)Nc3ccc(Cl)c(C(F)(F)F)c3)cc2)ccn1 | cell-free assay | 0.5 µM | remaining signal | 103%
CCc1ccccc1C(=O)Nc1n[nH]c2c(C)c(F)c(C3C(C#N)=C(C)N(C)C(C)=C3C#N)cc12 | cell-free assay, competition with immobilised ligand | 1 µM | remaining binding | 95%
O=C(Nc1cnn(-c2csc(C(=O)NC3COC3)c2)c1)Nc1c(F)cccc1Cl | enzyme activity, inhibitor | 5 µM | remaining activity | 81%
CC(=O)Nc1c(C(C)=O)c(=O)n(C)c2nc(-c3ccc(Cl)cc3Cl)c(-c3ccc(Cl)cc3)cc12 | cell-free assay, competition with immobilised ligand | 1 µM | remaining binding | 100%
COc1cc(Nc2cnc(C#N)c(O[C@H](C)CN(C)C)n2)ncc1-c1cnn(C)c1 | enzyme activity, inhibitor, radiometric | 1 µM | remaining activity | 103%
